Screening results (PubChem BioAssay)
Shown are actives, neighbours in structure and some others; about 12% of the full set was active somewhere.
Wee1 degr inh: blocks degradation of human Wee1 kinase | P30291 | HeLa Luc-Wee1K328M stability, luciferase luminescence; 100% = proteasome inhibitor MG132 effect | reporter increase, % at 5 µM | hit rate 1.2% among 220,000 | AID 1321;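 active means activation above the mean of all tested compounds plus 3 SD, set per screening run, cut at about 8.8% in these data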;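 further: cells exposed to compound for 20 h before luminescence read; 0% = DMSO alone and 100% = MG132 at 30 µM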
Arbovirus anti: blocks arbovirus infection; arbovirus infection cell-based antiviral screen; inhibition, % at 10 µM; hit rate 0.37% among 200,000; in the data active means inhibition above about 30%
Lmaj promast: reduces viability of Leishmania major promastigotes | resazurin fluorescence viability | inhibition, % at 10 µM | hit rate 9% among 200,000 | AID 1063;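 further: promastigotes grown with compound for 44 hours at 28 °C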
PKD1 kinase inh: PKD1 (human) kinase inhibition; PKD1 kinase fluorescence polarization assay; Q15139; AID 797; inhibition, % (no concentration beside the values); hit rate 0.056% among 200,000
CHOP inhibitor: blocks CHOP induction under ER stress; inhibition, % at 10 µM; CHO-K1 CHOP-promoter luciferase, tunicamycin-induced, 15-18 h; hit rate 3.8% among 220,000;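 active means compounds that reduced the stress-induced luciferase reporter signal by more than about 70% of percent inhibition, limit read from the data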;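 further: 0% = tunicamycin plus vehicle and 100% = wells without tunicamycin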
Rad51 HR inh: Rad51 (human) homologous recombination inhibition. Q06609. hRad51 DNA strand exchange, fluorescence dequenching. inhibition, % at 10 µM. hit rate 0.085% among 200,000. AID 1385;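 active means inhibition above 40% at the single screening dose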;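 further: 0% = DMSO control wells and 100% = blanks with heterologous ssDNA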
Target sequence (Q06609 whole entry, looked up): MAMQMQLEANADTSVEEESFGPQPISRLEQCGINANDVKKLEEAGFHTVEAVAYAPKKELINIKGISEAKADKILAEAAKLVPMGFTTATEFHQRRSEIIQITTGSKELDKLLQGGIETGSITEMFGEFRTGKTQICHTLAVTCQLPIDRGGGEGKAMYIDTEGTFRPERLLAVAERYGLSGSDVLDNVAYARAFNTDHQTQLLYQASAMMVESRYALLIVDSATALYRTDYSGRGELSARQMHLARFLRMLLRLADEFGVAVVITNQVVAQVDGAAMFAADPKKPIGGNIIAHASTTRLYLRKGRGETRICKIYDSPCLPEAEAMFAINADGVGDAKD
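Material: hRad51 filaments on single-stranded DNA; Reagent: Donor/quencher-labelled 47-bp dsDNA substrate; Compound: 10 µM final, single point; Schedule: 37 °C 15-min filament assembly, 30-min compound preincubation, 15-min exchange; Technique: FRET fluorescence, excitation 485 nm, emission 520 nm; Benchmarks: control wells and blank wells on each plate.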
* marks the source's active call; other numbers are inactive results; / = no result shown. Unless noted, no stated cut-off is given here; in the data, active means inhibition above about 50%; inactive means the rest.

SMILES	Wee1 degr inh	Arbovirus anti	Lmaj promast	PKD1 kinase inh	CHOP inhibitor	Rad51 HR inh
Clc1ccc(OCc2nc(-c3ccccn3)no2)c(Br)c1	-1	-36	-9	-11	72*	3
Cc1c(C(=O)Nc2ccccc2)cn2c(nc3ccccc32)c1C#N	1	-3	17	-3	19	/
CC(=O)Nc1nnc(-c2ccc3c(c2)CCCC3)o1	1	-1	0	-1	-6	-4
Cc1cc(C)c2c(N)c(S(=O)c3ccc(C(C)(C)C)cc3)sc2n1 (configuration not stated)	3	3	34	3	55	-3
Cc1cccc(NC(=S)N2CCN(c3cc(C)ccc3C)CC2)c1	-3	8	80*	5	18	1
C=CCOc1c(Br)cc(CNc2ccc(NC(=O)C(C)C)cc2)cc1OCC	3	0	97*	1	26	-26
CCC(c1nnnn1CCOC)N1CCN(Cc2ccccc2)CC1 (configuration not stated)	4	7	-6	0	28	/
COc1ccc(N=C2NC(=O)/C(=C/C=C/c3ccccc3)S2)cc1	-2	/	/	/	77*	18
CCc1ccc(NC(=O)C(=O)NCCOc2ccccc2Cl)cc1	3	0	4	2	-4	0
N#CNc1nc(O)cc(=O)[nH]1	-2	/	/	/	9	16
Cc1cc2c(cc1C)NC(c1c(C)n(C)n(-c3ccccc3)c1=O)C1=C(CC(C)(C)CC1=O)N2 (configuration not stated)	1	-36	100*	-8	-25	-43
COc1cc(S(=O)(=O)N2CCOCC2)ccc1NC(=O)CN1c2cccc3cccc(c23)S1(=O)=O	1	5	10	-2	10	/
CC(C)(C)C1CCC(=NNS(=O)(=O)c2ccc(Br)cc2)CC1 (configuration not stated)	-1	-9	-11	-11	92*	-12
O=C(N/N=C/c1ccc(O)cc1)Nc1cccc2nsnc12	-4	11	54*	14	55	13
CSc1cccc(NC(=S)N(CCC(C)C)C(C)c2ccncc2)c1 (configuration not stated)	5	/	/	/	19	12
CCN=C(NCC)SC1CC(=O)N(c2ccc(F)cc2)C1=O (configuration not stated)	0	-2	-1	-6	5	-3
CCN(CC)S(=O)(=O)c1ccc(C)c(NC(=O)COc2ccc(Cl)cc2Br)c1	3	-6	-3	1	74*	-3
COc1ccc(NC(=O)CC2C(=O)N(C)C(=S)N2Cc2cccs2)cc1 (configuration not stated)	0	1	54*	0	-3	8
Cc1nnc(NC(=O)C2CCN(c3cnccn3)CC2)s1	3	4	2	6	2	-1
COc1ccc(-c2n(Cc3ccccc3)c3ccccc3[n+]2Cc2ccccc2)cc1	0	-13	100*	-6	-2	-102
CC(C)n1c(NCc2nc3ccccc3n2C)nc2ccccc21	0	4	60*	-7	41	0
COCC1CCN(Cc2cn(-c3ccccc3F)nc2-c2cc(C)sc2C)CC1	0	11	50	-3	62	1
CCn1c(=O)c([N+](=O)[O-])c(N2CCN(Cc3ccc4c(c3)OCO4)CC2)c2ccccc21	-1	/	/	/	-2	15
CCC(=O)Nc1ccc(/C(C)=N/NC(=O)c2c(-c3ccccc3Cl)noc2C)cc1	0	0	96*	11	10	12
CN1CCN(C(=S)c2ccc(-c3cccc([N+](=O)[O-])c3)o2)CC1	10*	/	/	/	-14	/
SMILES	Wee1 degr inh	Arbovirus anti	Lmaj promast	PKD1 kinase inh	CHOP inhibitor	Rad51 HR inh
CCOC(=O)c1ccc(NC(=O)CSc2nc3c(c(=O)n2CC)SC(C)C3)cc1 (configuration not stated)	0	25	53*	-15	40	1
O=C(CCn1nc(-c2ccc(Cl)cc2)c2ccccc2c1=O)Nc1cccnc1	-4	3	62*	4	1	-1
Cc1ccc(S(=O)(=O)Nc2csc(C)c2C(=O)O)cc1	0	/	/	/	10	-9
C/C(=N/NC(=O)c1cccc(N2CCCC2=O)c1)c1ccncc1	1	-1	-4	1	-22	-1
O=C(Nc1nccs1)c1cc(-c2ccccc2)nc2ccccc12	1	12	90*	1	28	2
CC(C)(C)NS(=O)(=O)c1cc(C(=O)Nc2sccc2C#N)ccc1Cl	-1	12	54*	-3	9	-33
c1ccc(-c2nnc(-c3c[nH]c4ccccc34)nc2-c2ccccc2)cc1	4	-3	38	-7	-15	-9
C=CCNC(=O)c1c(N)n(-c2cccc(S(N)(=O)=O)c2)c2nc3ccccc3nc12	3	7	84*	-4	24	-13
O=C(c1ccc(Cl)cc1)N1CCN(c2ccnc3cc(Cl)ccc23)CC1	-3	9	66*	6	68	19
CCCn1c(CNc2ccccc2O)nc2ccccc21	-3	-32	82*	-8	-20	3
Fc1ccc(N/N=C2/CC(c3ccccc3)Oc3ccccc32)c(F)c1 (configuration not stated)	-3	-34	72*	-3	57	2
O=c1[nH][nH]c(C(F)(F)F)c1C=NCc1cccs1	6	6	-9	3	-3	-3
Cc1sc2ncn(CCn3cnc4sc(C)c(C)c4c3=O)c(=O)c2c1C	0	6	8	-9	90*	-2
COc1ccc(C(=O)N/N=C/C2CC=CCC2)cc1OC (configuration not stated)	1	6	0	-4	9	15
C=CCNC(=O)Nc1ccc(Cl)cn1	4	5	-6	7	43	/
CCC(=O)N(NC1=NS(=O)(=O)c2ccccc21)S(=O)(=O)c1ccc(C)cc1	-1	8	-2	-5	-4	-2
COC(=O)C1=C(C(=O)OC)[C@@H]2N(Cc3ccccc3)c3ccccc3[C@@]23C[C@@H](C(=O)OC)N(C(=O)NC(C)(C)C)C3=N1	/	/	/	/	/	-2
COCCn1nnnc1CN(Cc1cccnc1)Cc1cc2cc(OC)ccc2[nH]c1=O	8	7	-3	-13	13	1
Cc1cc(NC(=O)CCSc2nc(-c3ccco3)cc(C(F)(F)F)n2)no1	0	-12	-2	-7	0	6
CCOc1cc(O)c(-c2[nH]ncc2-c2nc(C)cs2)cc1CC	-3	/	/	/	18	/
CC(C)(C)C(=O)/C=C/Nc1ccccc1O	-2	-9	98*	-2	43	/
COc1ccc(-n2c(SCC(N)=O)nc3sc4c(c3c2=O)CCC4)cc1	5	-1	-5	-2	24	-2
CCSc1ncccc1C(=O)N[C@@H](CCSC)C(=O)OC	-1	/	/	/	-18	8
O=C(c1ccco1)N1CCN(CC2CC3C=CC2C3)CC1 (configuration not stated)	-2	19	93*	-6	-6	-5
